Source: ChEMBL document CHEMBL3826914, “Selective photodepletion of malignant T cells in extracorporeal photopheresis with selenorhodamine photosensitizers” (Bioorg Med Chem, 2016)

Key:
[1] = Drug extrusion in human CD4 positive cells assessed as change in mean fluorescence intensity at 5 x 10^-8 M preincubated for 20 mins followed by growth in photosensitizer-free media for 30 mins by flow cytometric analysis relative to control; type: cell-based; settings: 0.5 h, 0.05 µM
[2] = Drug extrusion in SEB-stimulated human CD25 negative cells assessed as mean fluorescence intensity at 5 x 10^-8 M preincubated for 20 mins followed by growth in photosensitizer-free media for 30 mins by flow cytometric analysis relative to control; settings: 0.5 h, 0.05 µM
[3] = N-octanol/water partition coefficient, logP of the compound at 23 degC after 1 hr by HPLC based shake flask method; type: physicochemical
Procedure, shortened: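 Shake-flask method using 1-octanol: 3–5 min of mixing, then 1 h settling. Equilibration and measurement were at 23 °C, in triplicate.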

[4] = Drug extrusion in SEB-stimulated human CD25 positive cells assessed as change in mean fluorescence intensity at 5 x 10^-8 M preincubated for 20 mins followed by growth in photosensitizer-free media for 30 mins by flow cytometric analysis relative to control; settings: 0.5 h, 0.05 µM
ABCB1 [5] = experiment: Permeability from apical to basolateral side in dog MDCK2-MDR1 cells expressing ABCB1 at 5 uM after 30 mins in presence of compound 15 by LC-MS/MS analysis; type: ADME, cell-based, Canis lupus familiaris, MDCK-II; settings: MDCK-MDR1, with compound 15 (concentration not stated), read-out: permeability
Procedure, shortened: (§1)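 MDR1-transfected MDCKII cells (passage 16–42) were seeded at 50,000 cells cm^-2 on Transwell filters and used on day 6. Monolayers were rinsed in DPBS with 10^-2 M HEPES, pH 7.4, at 37 °C. They were preincubated 30 min in 4.3 mg/mL BSA/DPBSH with or without 5×10^-6 M P-gp inhibitor. 5 μM dye was added apically or basolaterally and samples taken after 1 h at 37 °C with nutation. Quantitation was by LC-MS/MS; P_passive is the mean of P_AB and P_BA under full inhibition. Mean ± SD.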

ABCB1 [6] = experiment: Passive permeability in dog MDCK2-MDR1 cells expressing ABCB1 at 5 uM after 30 mins in presence of compound 15 by LC-MS/MS analysis; type: ADME, cell-based, Canis lupus familiaris, MDCK-II; settings: MDCK-MDR1, with compound 15 (concentration not stated), read-out: permeability; procedure, shortened: as §1
[7] = Drug extrusion in SEB-stimulated human CD25 negative cells assessed as change in mean fluorescence intensity at 5 x 10^-8 M preincubated for 20 mins followed by growth in photosensitizer-free media for 30 mins by flow cytometric analysis relative to control; settings: 0.5 h, 0.05 µM
HuT78 [8] = settings: human, hut78, 0.5 h, 0.075 µM
HuT78 [9] = experiment: Drug uptake in GFP expressing human HUT78 cells co-cultured with non-stimulated human PBMC cells assessed as change in mean fluorescence intensity at 7.5 x 10^-8 M after 20 mins followed by growth in photosensitizer-free media for 30 mins by flow cytometric analysis relative to control; type: cell-based; settings: hut78, 0.5 h, 0.075 µM
ABCB1 [10] = experiment: Permeability from basolateral to apical side in dog MDCK2-MDR1 cells expressing ABCB1 at 5 uM after 30 mins in presence of compound 15 by LC-MS/MS analysis; type: ADME, cell-based, Canis lupus familiaris, MDCK-II; settings: MDCK-MDR1, with compound 15 (concentration not stated), read-out: permeability; procedure, shortened: as §1
[11] = Drug extrusion in SEB-stimulated human CD25 positive cells assessed as mean fluorescence intensity at 5 x 10^-8 M preincubated for 20 mins followed by growth in photosensitizer-free media for 30 mins by flow cytometric analysis relative to control; settings: 0.5 h, 0.05 µM
[12] = Drug extrusion in human CD8 positive cells assessed as change in mean fluorescence intensity at 5 x 10^-8 M preincubated for 20 mins followed by growth in photosensitizer-free media for 30 mins by flow cytometric analysis relative to control; type: cell-based; settings: 0.5 h, 0.05 µM
[13] = Phototoxicity human CD3 positive cells co-cultured with GFP expressing human HUT78 cells assessed as cell survival at 7.5 x 10^-8 M preincubated 20 mins in photosensitizer media followed by growth in photosensitizer-free media for 30 mins measured 18 hrs after exposure to 5 J/cm2 irradiation by FACS analysis; type: cell-based; settings: read-out: Survival
Procedure, shortened: (§2)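 Non-stimulated PBMCs from healthy donors (Ficoll-separated) were mixed 5:1 with GFP-transfected, sorted (>98%) HUT-78 cells. Cells took up 7.5×10^-8 M photosensitizer for 20 min, then spent 30 min in dye-free medium. They were exposed to 5 J cm^-2 light (600 nm LED) with rotation at 180 rpm. Survival was gated by FACS (GFP, CD3, CD4, CD8) 18 h later versus non-irradiated controls. Triplicate; mean ± SEM.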

ABCB1 [14] = experiment: Permeability from apical to basolateral side in dog MDCK2-MDR1 cells expressing ABCB1 at 5 uM after 30 mins in absence of compound 15 by LC-MS/MS analysis; type: ADME, cell-based, Canis lupus familiaris, MDCK-II; settings: MDCK-MDR1, read-out: permeability; procedure, shortened: as §1
[15] = Drug uptake in SEB-stimulated human CD25 negative cells assessed as mean fluorescence intensity at 5 x 10^-8 M preincubated for 20 mins followed by growth in photosensitizer-free media for 30 mins by flow cytometric analysis relative to control; settings: 0.5 h, 0.05 µM
HuT78 [16] = experiment: Phototoxicity in GFP expressing human HUT78 cells co-cultured with human PBMC cells assessed as cell survival at 7.5 x 10^-8 M preincubated 20 mins in photosensitizer media followed by growth in photosensitizer-free media for 30 mins measured 18 hrs after exposure to 5 J/cm2 irradiation by FACS analysis; type: functional; settings: HuT78, light or radiation study, read-out: Survival; procedure, shortened: as §2
[17] = Drug extrusion in human CD3 positive cells assessed as change in mean fluorescence intensity at 5 x 10^-8 M preincubated for 20 mins followed by growth in photosensitizer-free media for 30 mins by flow cytometric analysis relative to control; type: cell-based; settings: 0.5 h, 0.05 µM
ABCB1 [18] = experiment: Permeability from basolateral to apical side in dog MDCK2-MDR1 cells expressing ABCB1 at 5 uM after 30 mins in absence of compound 15 by LC-MS/MS analysis; type: ADME, cell-based, Canis lupus familiaris, MDCK-II; settings: MDCK-MDR1, read-out: permeability; procedure, shortened: as §1
[19] = Drug uptake in SEB-stimulated human CD25 positive cells assessed as mean fluorescence intensity at 5 x 10^-8 M preincubated for 20 mins followed by growth in photosensitizer-free media for 30 mins by flow cytometric analysis relative to control; settings: 0.5 h, 0.05 µM
HuT78 [20] = settings: human, hut78, 0.5 h, 0.075 µM; remark: listed apart in the source
[21] = Drug uptake in human HUT78 cell mitochondria by MTG-based bright field microscopic analysis; type: ADME
Procedure, shortened: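 HUT-78 cells (5×10^5 in 0.5 mL medium) were incubated 15 min with 2×10^-7 M dye together with 5×10^-7 M MitoTracker Green. They were centrifuged and analysed by ImageStream imaging flow cytometry, with MTG excited at 488 nm (480–560 nm channel) and dye excited at 561 nm (642–745 nm channel). Colocalisation was given as the bright detail similarity score, mean ± SD over cells.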

[22] = Phototoxicity human CD8 positive cells co-cultured with GFP expressing human HUT78 cells assessed as cell survival at 7.5 x 10^-8 M preincubated 20 mins in photosensitizer media followed by growth in photosensitizer-free media for 30 mins measured 18 hrs after exposure to 5 J/cm2 irradiation by FACS analysis; type: cell-based; settings: read-out: Survival; procedure, shortened: as §2
[23] = Phototoxicity human CD4 positive cells co-cultured with GFP expressing human HUT78 cells assessed as cell survival at 7.5 x 10^-8 M preincubated 20 mins in photosensitizer media followed by growth in photosensitizer-free media for 30 mins measured 18 hrs after exposure to 5 J/cm2 irradiation by FACS analysis; type: cell-based; settings: read-out: Survival; procedure, shortened: as §2

Row | SMILES | Activity [1] | Flu intensity [2] | logP [3] | Activity [4] | Papp A→B at 0.5 h, 5 µM (ABCB1 [5]) | Papp at 0.5 h, 5 µM (ABCB1 [6]) | Activity [7] | Flu intensity (HuT78 [8]) | Activity (HuT78 [9]) | Papp B→A at 0.5 h, 5 µM (ABCB1 [10]) | Flu intensity [11] | Activity [12] | viability at 18 h, 0.075 µM [13] | Papp A→B at 0.5 h, 5 µM (ABCB1 [14]) | Flu intensity [15] | viability at 0.075 µM (HuT78 [16]) | Activity [17] | Papp B→A at 0.5 h, 5 µM (ABCB1 [18]) | Flu intensity [19] | Flu intensity (HuT78 [20]) | also measured
1 | CN1CCC(C)(C)c2cc3c(cc21)[Se]c1cc2c(cc1=C3c1ccc(C(=S)N3CCCCC3)s1)C(C)(C)CC[N+]=2C.[Cl-] | 42.8% | 3700 a.u. | 3.7 | 16.4% | 0.051 ×10⁻⁶ cm/s | < 0.1 ×10⁻⁶ cm/s | 30.7% | 11700 a.u. | 34.6% | 0.013 ×10⁻⁶ cm/s | 12100 a.u. | 57.5% | 1.5% | 0.15 ×10⁻⁶ cm/s | 5400 a.u. | 5.6% | 40.1% | 0.63 ×10⁻⁶ cm/s | 14500 a.u. | 13800 a.u. | 
2 | C[N+]1=c2cc3c(cc2C(C)(C)CC1)=C(c1ccc(C(=S)N2CCCCC2)s1)c1cc2c4c(c1[Se]3)CCCN4CCC2.[Cl-] | 37.7% | 9500 a.u. | 3.78 | 22% | 0.046 ×10⁻⁶ cm/s | < 0.1 ×10⁻⁶ cm/s | 32.9% | 36000 a.u. | 28.2% | 0.032 ×10⁻⁶ cm/s | 33800 a.u. | 51% | 0.4% | 0.044 ×10⁻⁶ cm/s | 14100 a.u. | 0.7% | 36.8% | 0.88 ×10⁻⁶ cm/s | 43300 a.u. | 42000 a.u. | 
3 | CN1CCC(C)(C)c2cc3c(-c4ccc(C(=S)N5CCCCC5)s4)c4ccc(=[N+](C)C)cc-4[se]c3cc21.[Cl-] |  | 4800 a.u. |  |  |  |  |  | 37600 a.u. |  |  | 32200 a.u. |  |  |  | 10500 a.u. |  |  |  | 45800 a.u. | 39300 a.u. | Drug uptake [21]: Active
4 | CN1CCC(C)(C)c2cc3c(cc21)[Se]c1cc2c(cc1=C3c1ccc(C(=O)N3CCCCC3)s1)C(C)(C)CC[N+]=2C.[Cl-] | 53.3% | 1100 a.u. | 3.42 | 33.5% | 0.051 ×10⁻⁶ cm/s | 0.2 ×10⁻⁶ cm/s | 58% | 6240 a.u. | 43.1% | 0.4 ×10⁻⁶ cm/s | 7300 a.u. | 76.2% | 7.2% | 0.18 ×10⁻⁶ cm/s | 2500 a.u. | 2.4% | 51.3% | 6.5 ×10⁻⁶ cm/s | 10900 a.u. | 9130 a.u. | viability at 18 h, 0.075 µM [22]: 42.4%; viability at 18 h, 0.075 µM [23]: 1.1%
5 | CN1CCC(C)(C)c2cc3c(-c4ccc(C(=O)N5CCCCC5)s4)c4ccc(=[N+](C)C)cc-4[se]c3cc21.[Cl-] |  | 270 a.u. |  |  |  |  |  | 5270 a.u. |  |  | 3110 a.u. |  |  |  | 900 a.u. |  |  |  | 5390 a.u. | 15300 a.u. | Drug uptake [21]: Active
6 | C[N+]1=c2cc3c(cc2C(C)(C)CC1)=C(c1ccc(C(=O)N2CCCCC2)s1)c1cc2c4c(c1[Se]3)CCCN4CCC2.[Cl-] | 54.1% | 3900 a.u. | 3.51 | 37% | 0.018 ×10⁻⁶ cm/s | 0.1 ×10⁻⁶ cm/s | 58.6% | 20000 a.u. | 47.1% | 0.28 ×10⁻⁶ cm/s | 25000 a.u. | 79.6% | 4.8% | 0.14 ×10⁻⁶ cm/s | 9300 a.u. | 1.24% | 52.7% | 6.6 ×10⁻⁶ cm/s | 33800 a.u. | 33200 a.u. | viability at 18 h, 0.075 µM [22]: 24.5%; viability at 18 h, 0.075 µM [23]: 0.37%
